Source: ChEMBL document CHEMBL1152365, “First experimental identification of Ras-inhibitor binding interface using a water-soluble Ras ligand” (Bioorg Med Chem Lett, 2009)
Active and inactive are the calls of the source. The calls are words filed in the database; no cut-off is given here.

Key:
NIH3T3 [1] = test: Antiproliferative activity against mouse NIH/3T3 cells at 150 uM after 24 hrs by coulter counter; format: functional, cell-based
[2] = target: GTPase HRas (Homo sapiens) (UniProt P01112); test: Binding affinity to H-Ras(1-166) expressed in BL21 De3 Escherichia coli by isothermal titration calorimetric study
[3] = target: T1, Ras-specific guanine nucleotide-releasing factor 1 (Homo sapiens) (UniProt Q13972); test: Inhibition of GST-tagged Ras-GRF1-catalyzed exchange of bound GDP on histidine-tagged recombinant H-Ras expressed in Escherichia coli M15 at 100 uM by luminescence spectrometry
T1 sequence (whole entry): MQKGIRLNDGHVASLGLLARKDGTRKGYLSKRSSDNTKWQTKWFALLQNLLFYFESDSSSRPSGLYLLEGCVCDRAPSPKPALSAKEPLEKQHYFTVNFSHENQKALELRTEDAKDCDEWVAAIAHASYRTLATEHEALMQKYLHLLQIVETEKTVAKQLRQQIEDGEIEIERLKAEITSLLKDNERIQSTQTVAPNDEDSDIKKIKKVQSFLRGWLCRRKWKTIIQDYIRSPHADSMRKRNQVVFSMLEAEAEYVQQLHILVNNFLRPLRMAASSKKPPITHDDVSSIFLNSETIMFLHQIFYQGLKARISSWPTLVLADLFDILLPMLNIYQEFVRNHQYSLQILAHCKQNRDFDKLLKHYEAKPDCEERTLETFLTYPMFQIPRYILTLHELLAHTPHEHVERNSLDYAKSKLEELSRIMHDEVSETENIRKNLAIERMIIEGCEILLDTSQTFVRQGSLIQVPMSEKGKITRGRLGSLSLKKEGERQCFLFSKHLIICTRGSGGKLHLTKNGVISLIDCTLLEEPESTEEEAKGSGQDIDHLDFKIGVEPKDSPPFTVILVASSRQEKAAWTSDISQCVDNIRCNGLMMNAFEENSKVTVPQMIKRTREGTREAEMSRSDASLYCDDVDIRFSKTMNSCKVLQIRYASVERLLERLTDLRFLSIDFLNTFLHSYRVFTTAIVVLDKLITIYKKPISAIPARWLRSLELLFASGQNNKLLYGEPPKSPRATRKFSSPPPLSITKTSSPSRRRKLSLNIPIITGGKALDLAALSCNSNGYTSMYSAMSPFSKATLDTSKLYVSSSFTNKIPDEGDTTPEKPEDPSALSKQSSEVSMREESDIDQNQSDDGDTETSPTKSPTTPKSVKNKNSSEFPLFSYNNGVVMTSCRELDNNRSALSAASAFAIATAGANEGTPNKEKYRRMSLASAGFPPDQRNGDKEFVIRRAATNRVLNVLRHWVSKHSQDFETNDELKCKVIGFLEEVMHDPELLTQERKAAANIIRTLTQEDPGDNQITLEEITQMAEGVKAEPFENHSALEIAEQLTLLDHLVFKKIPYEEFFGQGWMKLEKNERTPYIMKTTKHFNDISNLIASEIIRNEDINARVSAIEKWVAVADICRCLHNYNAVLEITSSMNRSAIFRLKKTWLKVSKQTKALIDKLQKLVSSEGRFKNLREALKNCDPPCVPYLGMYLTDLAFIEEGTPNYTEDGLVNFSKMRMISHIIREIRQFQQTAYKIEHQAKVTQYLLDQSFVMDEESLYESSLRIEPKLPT
In short: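 GDP-to-mantGDP exchange measured on 0.25 µM H-Ras·GDP with […] mantGDP and 0.0625 µM RasGRF1, with compound at 0, 50, 100, 250 or 500 µM. Fluorescence read every second for at least 1500 s. Initial rate taken as first derivative at time 0 and normalized to the no-compound control set at 100. Mean of at least three independent experiments.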

[4] = target: GTPase HRas (Homo sapiens) (UniProt P01112); test: Binding affinity to hexa-histidine tagged H-Ras.GDP(1-166) expressed in BL21 De3 Escherichia coli by NMR binding experiment
[5] = Chemical stability at neutral pH by HPLC analysis; format: physicochemical
In short: (§1)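 Stability assessed by TLC and HPLC after storage at neutral pH for months.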

[6] = Solubility in water; format: physicochemical; conditions: buffer
[7] = Solubility in TRIS buffer; format: physicochemical
[8] = target: GTPase HRas (Homo sapiens) (UniProt P01112); test: Binding affinity to H-Ras expressed in BL21 De3 Escherichia coli assessed as damage to protein structure by circular dichroism
[9] = Chemical stability at neutral pH by TLC analysis; format: physicochemical; in short: as §1
NIH3T3 [10] = test: Antiproliferative activity against mouse NIH/3T3 cells at 450 uM after 24 hrs by coulter counter; format: functional, cell-based
NIH3T3 [11] = test: Antiproliferative activity against mouse NIH/3T3 cells assessed as morphological changes at 150 uM after 48 hrs; format: functional, cell-based
[12] = target: GTPase HRas (Homo sapiens) (UniProt P01112); test: Binding affinity to H-Ras expressed in BL21 De3 Escherichia coli assessed as induction of protein denaturation by circular dichroism

Sequence of GTPase HRas (Homo sapiens) (P01112 whole entry, looked up): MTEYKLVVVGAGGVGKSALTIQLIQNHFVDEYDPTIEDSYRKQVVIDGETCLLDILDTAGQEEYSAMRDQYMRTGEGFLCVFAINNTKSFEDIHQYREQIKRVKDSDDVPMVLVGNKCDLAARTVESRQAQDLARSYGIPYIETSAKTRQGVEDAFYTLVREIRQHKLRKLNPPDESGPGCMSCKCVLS

Activity [2]: 37 µM
inhibition [3]: 50%
Activity [4]: Active
Stability [5]: Stable
solubility [6]: Soluble
solubility [7]: Soluble
Stability [9]: Stable
Activity [12]: inactive
Compound: OC[C@H]1O[C@@H](N(Cc2ccc(O)c(O)c2)OCc2ccccc2)[C@H](O)[C@@H](O)[C@@H]1O
Activity (NIH3T3 [1]): Active
Activity [8]: inactive
Activity (NIH3T3 [10]): Active
Activity (NIH3T3 [11]): Active
